# ChEMBL document CHEMBL1811802, “Synthesis and significant cytostatic activity of 7-hetaryl-7-deazaadenosines” (J Med Chem, 2011)
# Experiments:
# [1] = system: HPAC; assay: Cytotoxicity against human HPAC cells after 3 days by MTT assay; format: functional, cell-based; details: 72 h
# [2] = system: MAT-Ly-Lu; assay: Cytotoxicity against rat MAT-LyLu cells after 3 days by MTT assay; format: functional, cell-based; details: 72 h
# [3] = system: MDA-MB-231; assay: Cytotoxicity against human MDA-MB-231 cells after 3 days by MTT assay; format: functional, cell-based; details: MDA-MB-231, 72 h
# [4] = Cytotoxicity against human CEM-DNR-bulk cells after 3 days by MTT assay; format: functional, cell-based; details: 72 h
# [5] = system: L1210; assay: Cytotoxicity against mouse L1210 cells after 3 days by MTT assay; format: functional, cell-based; details: L1210, 72 h
# [6] = system: HL-60; assay: Cytotoxicity against human HL60 cells after 3 days by XTT assay; format: functional, cell-based; details: HL-60, 72 h
# In short: (§1)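 Suspension-grown cell lines, 3-day compound incubation; viability read by XTT metabolic assay; IC50 averaged from four independent experiments.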
# [7] = biological target: Adenosine kinase (Homo sapiens, UniProt P55263); assay: Inhibition of human ADK using [3H]-adenosine by scintillation counting
# [8] = system: BJ; assay: Cytotoxicity against human BJ cells after 3 days by MTT assay; format: cell-based; details: 72 h
# [9] = system: HCT-116; assay: Cytotoxicity against human HCT116 cells after 3 days by MTT assay; format: functional, cell-based; details: HCT-116, 72 h
# [10] = system: MT4; assay: Cytostatic activity against human MT4 cells after 5 days by SRB assay; format: functional; details: MT4, 120 h
# [11] = system: DU-145; assay: Cytostatic activity against human DU145 cells after 5 days by SRB assay; format: functional; details: DU-145, 120 h
# In short: (§2)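 Cells seeded per line density, overnight at 37 °C; day-zero plate TCA-fixed. 5-fold serial dilutions added, 5-day incubation; TCA fixation, 0.057% SRB in 1% acetic acid 30 min, dye dissolved in 10 mM Tris pH 10.5, A500. Growth relative to day-zero and untreated; GIC50 from sigmoidal dose–response fit; mean of two independent experiments.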
# [12] = system: SK-OV-3; assay: Cytotoxicity against human SKOV3 cells after 3 days by MTT assay; format: functional, cell-based; details: SK-OV-3, 72 h
# [13] = Cytotoxicity against mouse P388D1 cells after 3 days by MTT assay; format: functional, cell-based; details: P388D1, 72 h
# [14] = system: BV-173; assay: Cytotoxicity against human BV173 cells after 3 days by MTT assay; format: functional, cell-based; details: BV-173, 72 h
# [15] = system: C6; assay: Cytotoxicity against rat C6 cells after 3 days by MTT assay; format: functional, cell-based; details: C6, 72 h
# [16] = system: HCT-116; assay: Cytostatic activity against human HCT116 cells after 5 days by SRB assay; format: functional; details: HCT-116, 120 h; in short: as §2
# [17] = Cytotoxicity against human U87MG cells after 3 days by MTT assay; format: functional, cell-based, U-87MG ATCC; details: U-87 MG, 72 h
# [18] = Cytostatic activity against human Hs578 cells after 5 days by SRB assay; format: functional; details: Hs578, 120 h; in short: as §2
# [19] = system: SK-MEL-2; assay: Cytotoxicity against human SK-MEL-2 cells after 3 days by MTT assay; format: functional, cell-based; details: SK-MEL-2, 72 h
# [20] = system: PC-3; assay: Cytotoxicity against human PC3 cells after 3 days by MTT assay; format: functional, cell-based; details: PC-3, 72 h
# [21] = system: HeLa; assay: Cytotoxicity against human HeLa cells after 3 days by MTT assay; format: functional, cell-based; details: 72 h
# [22] = system: SK-N-AS; assay: Cytotoxicity against human SK-N-AS cells after 3 days by MTT assay; format: functional, cell-based; details: 72 h
# [23] = system: MCF7; assay: Cytotoxicity against human MCF7 cells after 3 days by MTT assay; format: functional, cell-based; details: MCF7, 72 h
# [24] = system: NCI-H23; assay: Cytostatic activity against human NCI-H23 cells after 5 days by SRB assay; format: functional; details: NCI-H23, 120 h; in short: as §2
# [25] = system: HT-29; assay: Cytotoxicity against human HT-29 cells after 3 days by MTT assay; format: functional, cell-based; details: HT-29, 72 h
# [26] = system: A549; assay: Cytostatic activity against human A549 cells after 5 days by SRB assay; format: functional; details: A549, 120 h; in short: as §2
# [27] = system: CT26; assay: Cytotoxicity against mouse CT26 cells after 3 days by MTT assay; format: functional, cell-based; details: CT26, 72 h
# [28] = Cytotoxicity against human MES-SA cells after 3 days by MTT assay; format: functional, cell-based; details: 72 h
# [29] = system: K562; assay: Cytotoxicity against human paclitaxel resistant K562 cells after 3 days by MTT assay; format: functional, cell-based; details: K562, 72 h
# [30] = system: BT-549; assay: Cytotoxicity against human BT549 cells after 3 days by MTT assay; format: functional, cell-based; details: BT-549, 72 h
# [31] = system: EL4; assay: Cytotoxicity against mouse EL4 cells after 3 days by MTT assay; format: functional, cell-based; details: EL4, 72 h
# [32] = system: PC-3; assay: Cytostatic activity against human PC3 cells after 5 days by SRB assay; format: functional; details: PC-3, 120 h; in short: as §2
# [33] = system: CCRF-CEM; assay: Cytotoxicity against human CCRF-CEM cells after 3 days by XTT assay; format: functional, cell-based; details: 72 h; in short: as §1
# [34] = Cytotoxicity against human NCI-H146 cells after 3 days by MTT assay; format: functional, cell-based; details: NCI-H146, 72 h
# [35] = system: LNCaP; assay: Cytotoxicity against human LNCAP cells after 3 days by MTT assay; format: functional, cell-based; details: 72 h
# [36] = system: BT-549; assay: Cytostatic activity against human BT549 cells after 5 days by SRB assay; format: functional; details: BT-549, 120 h; in short: as §2
# [37] = Cytotoxicity against human HeLaS3 cells after 3 days by XTT assay; format: functional, cell-based; details: HeLa S3, 72 h; in short: as §1
# [38] = system: K562; assay: Cytotoxicity against human K562 cells after 3 days by MTT assay; format: functional, cell-based; details: K562, 72 h
# [39] = system: DU-145; assay: Metabolic stability in human DU145 cells assessed as sodium ((2R,3S,4R,5R)-5-(4-amino-7H-pyrrolo[2,3-d]pyrimidin-7-yl)-3,4-dihydroxytetrahydrofuran-2-yl)methyl hydrogentriphosphate-NTP formation per million of cells at 10 uM after 24 hrs by LC/MS/MS analysis; format: ADME, cell-based; details: du-145, 24 h
# In short: (§3)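 Du145 seeded at 60% confluence in MEM/10% FBS; next day exposed to 10 μM compound for 6 or 24 h. Cells trypsinized, extracted in 70% MeOH, dried, resuspended in 1 mM ammonium phosphate pH 8.5. Nucleoside, NMP and NTP quantified by ion-pairing (dimethylhexylamine) LC/MS/MS against untreated-cell-extract standard curves; pmol per million cells.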
# [40] = system: DU-145; assay: Metabolic stability in human DU145 cells assessed as sodium ((2R,3S,4R,5R)-5-(4-amino-7H-pyrrolo[2,3-d]pyrimidin-7-yl)-3,4-dihydroxytetrahydrofuran-2-yl)methyl hydrogenphosphate-NMP formation per million of cells at 10 uM after 6 hrs by LC/MS/MS analysis; format: ADME, cell-based; details: du-145, 6 h; in short: as §3
# [41] = system: DU-145; assay: Metabolic stability in human DU145 cells assessed as nucleoside formation per million of cells at 10 uM after 6 hrs by LC/MS/MS analysis; format: ADME, cell-based; details: du-145, 6 h; in short: as §3
# [42] = system: DU-145; assay: Metabolic stability in human DU145 cells assessed as sodium ((2R,3S,4R,5R)-5-(4-amino-7H-pyrrolo[2,3-d]pyrimidin-7-yl)-3,4-dihydroxytetrahydrofuran-2-yl)methyl hydrogentriphosphate-NTP formation per million of cells at 10 uM after 6 hrs by LC/MS/MS analysis; format: ADME, cell-based; details: du-145, 6 h; in short: as §3
# [43] = system: DU-145; assay: Metabolic stability in human DU145 cells assessed as nucleoside formation per million of cells at 10 uM after 24 hrs by LC/MS/MS analysis; format: ADME, cell-based; details: du-145, 24 h; in short: as §3
# [44] = system: HCT-15; assay: Cytostatic activity against human HCT15 cells after 5 days by SRB assay; format: functional; details: HCT-15, 120 h; in short: as §2
# [45] = system: DU-145; assay: Metabolic stability in human DU145 cells assessed as sodium ((2R,3S,4R,5R)-5-(4-amino-7H-pyrrolo[2,3-d]pyrimidin-7-yl)-3,4-dihydroxytetrahydrofuran-2-yl)methyl hydrogenphosphate-NMP formation per million of cells at 10 uM after 24 hrs by LC/MS/MS analysis; format: ADME, cell-based; details: du-145, 24 h; in short: as §3
# Adenosine kinase, sequence (P55263 whole entry): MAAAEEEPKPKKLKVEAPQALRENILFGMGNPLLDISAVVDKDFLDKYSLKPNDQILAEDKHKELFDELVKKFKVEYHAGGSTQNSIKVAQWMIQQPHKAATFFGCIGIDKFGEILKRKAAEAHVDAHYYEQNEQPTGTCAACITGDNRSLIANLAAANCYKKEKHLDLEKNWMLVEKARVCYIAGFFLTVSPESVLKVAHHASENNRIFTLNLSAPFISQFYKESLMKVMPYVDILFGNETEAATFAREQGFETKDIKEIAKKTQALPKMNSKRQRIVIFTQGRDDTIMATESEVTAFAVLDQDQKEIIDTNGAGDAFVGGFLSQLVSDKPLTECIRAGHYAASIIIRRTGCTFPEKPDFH
compound,measurement,setting,value
Nc1ncnc2c1c(-c1ccoc1)cn2[C@@H]1O[C@H](CO)[C@@H](O)[C@H]1O,IC50,[1],133 nM
same,IC50,[2],1860 nM
same,IC50,[3],126 nM
same,IC50,[4],364 nM
same,IC50,[5],445 nM
same,IC50,[6],9060 nM
same,IC50,[7],> 5000 nM
same,IC50,[8],> 10000 nM
same,IC50,[9],425 nM
same,GI50,[10],170 nM
same,GI50,[11],330 nM
same,IC50,[12],> 10000 nM
same,IC50,[13],139 nM
same,IC50,[14],68 nM
same,IC50,[15],> 10000 nM
same,GI50,[16],15 nM
same,IC50,[17],> 10000 nM
same,GI50,[18],21 nM
same,IC50,[19],> 10000 nM
same,IC50,[20],> 10000 nM
same,IC50,[21],350 nM
same,IC50,[22],> 10000 nM
same,IC50,[23],9740 nM
same,GI50,[24],198 nM
same,IC50,[25],394 nM
same,GI50,[26],34 nM
same,IC50,[27],1670 nM
same,IC50,[28],1330 nM
same,IC50,[29],147 nM
same,IC50,[30],452 nM
same,IC50,[31],> 10000 nM
same,GI50,[32],418 nM
same,IC50,[33],70 nM
same,IC50,[34],> 10000 nM
same,IC50,[35],112 nM
same,GI50,[36],28 nM
same,IC50,[37],20 nM
same,IC50,[38],200 nM
Nc1ncnc2c1c(-c1ccccc1)cn2[C@@H]1O[C@H](CO)[C@@H](O)[C@H]1O,IC50,[6],> 10000 nM
same,IC50,[7],> 5000 nM
same,Stability,[39],0.27 pmol
same,Stability,[40],6.23 pmol
same,Stability,[41],32.91 pmol
same,GI50,[10],> 20000 nM
same,Stability,[42],0.13 pmol
same,GI50,[11],> 20000 nM
same,Stability,[43],68.8 pmol
same,GI50,[44],> 20000 nM
same,GI50,[16],> 20000 nM
same,GI50,[18],> 20000 nM
same,GI50,[24],> 20000 nM
same,GI50,[26],> 20000 nM
same,GI50,[32],> 20000 nM
same,IC50,[33],> 10000 nM
same,Stability,[45],6.68 pmol
same,GI50,[36],> 20000 nM
same,IC50,[37],> 10000 nM
